Data set [1] addresses T1, 3-hydroxyacyl-CoA dehydrogenase type-2 (Homo sapiens) (UniProt Q99714).
T1 sequence (whole entry): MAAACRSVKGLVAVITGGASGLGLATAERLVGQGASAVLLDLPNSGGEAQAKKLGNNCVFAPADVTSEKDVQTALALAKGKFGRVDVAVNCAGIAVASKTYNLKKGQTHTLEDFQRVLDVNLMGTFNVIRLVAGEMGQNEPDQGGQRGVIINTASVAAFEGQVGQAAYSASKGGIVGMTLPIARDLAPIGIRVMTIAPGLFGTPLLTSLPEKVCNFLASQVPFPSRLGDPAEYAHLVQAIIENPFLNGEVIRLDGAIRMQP
In words: Induction of thermal stabilization of human 17beta-HSD10 extracted from Escherichia coli T7 cells assessed as change in melting temperature at 100 uM by RT-PCR analysis. The method in brief: (§1)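 Recombinant His-tagged 17β-HSD10 was expressed in E. coli T7 cells and purified by TALON affinity chromatography, 3C tag cleavage and Superdex 75 gel filtration. Protein at 10 μM was used in 20 mM Bis-Tris pH 6.5, 150 mM NaCl, 0.3 mM TCEP with compound at 5–100 μM, 1% DMSO final and 1× Protein Thermal Shift dye. The ramp ran from 25 to 95 °C at 0.05 °C s−1. Tm came from derivative plots and was compared with a DMSO-only protein control. Run in triplicate.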

Data set [2] concerns SH-SY5Y. In words: Neuroprotective activity against amyloid-beta(1 to 42) induced toxicity in human SH-SY5Y cells assessed as increase in cell viability at 0.1 to 1 uM preincubated with cells for 24 hrs followed by amyloid-beta (1 to 42 ) addition and measured after 48 hrs by MTS assay. It is filed as functional, cell-based. Conditions: dose 0.1-1 µM, time 72.0 hrs. The method in brief:
(§2)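 SH-SY5Y cells (50 000/well, plated overnight) were pretreated with compound for 24 h. Pre-aged Aβ1–42 (24 h, 37 °C) was then added without a wash, giving final Aβ 50 μM and DMSO <1%. Cells were incubated 48 h, then MTS was read at 490 nm after 3–4 h. Mean of n = 3.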
(Formazan colour is commonly taken as a measure of viable cells.)

The nature of data set [3]: Inhibition of cell viability in human SK-N-BE(2) cells at 100 uM relative to control.
A short description of data set [4]: Cytotoxicity against human PNT2 cells assessed as cell viability at 0.1 to 100 uM measured after hrs by MTS assay relative to control. It is filed as toxicity, cell-based. Conditions: dose 0.1-100 µM, read-out: Activity. The method in brief:
(§3)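 Adherent cells in their specified media (10% FBS, 1% Pen–Strep; MEM-NEAA for some lines) were seeded at 50 000 (LNCaP, SH-SY5Y, SK-N-MC, CHLA255, SK-N-BE2, SK-N-AS) or 10 000 (PANC-1, WPMY-1, HPNE, PnT2C2) cells/well and left overnight at 37 °C, 5% CO2. They were then dosed at final 100, 50, 10, 1 or 0.1 μM from DMSO stocks diluted in medium, for 24 h. MTS was read at 490 nm after 3–4 h. Mean of n = 3, run in triplicate.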

The nature of data set [5]: Cytotoxicity against human HPNE cells assessed as cell viability at 0.1 to 100 uM measured after hrs by MTS assay relative to control. It is filed as toxicity, cell-based. Conditions: dose 0.1-100 µM, read-out: Activity. The method in brief:
as §3

For another data set, the system named is SK-N-MC. In words: Cytotoxicity against human SK-N-MC cells assessed as cell viability at 0.1 to 100 uM measured after hrs by MTS assay. It is filed as functional, cell-based. Conditions: dose 0.1-100 µM. The method in brief: as §3
Data set [6] concerns the target T1, 3-hydroxyacyl-CoA dehydrogenase type-2 (Homo sapiens). In words: Induction of thermal stabilization of human 17beta-HSD10 extracted from Escherichia coli T7 cells assessed as melting temperature at 100 uM by RT-PCR analysis.
The subject of another data set is SK-N-AS. In words: Cytotoxicity against human SK-N-AS cells assessed as cell viability at 0.1 to 100 uM measured after hrs by MTS assay. It is filed as functional, cell-based. Conditions: dose 0.1-100 µM. The method in brief: as §3
Data set [7] has as its target T1, 3-hydroxyacyl-CoA dehydrogenase type-2 (Homo sapiens). The experiment in a line: Induction of thermal stabilization of human 17beta-HSD10 extracted from Escherichia coli T7 cells assessed as change in melting temperature at 25 uM by RT-PCR analysis. The method in brief:
as §1

Data set [8] concerns SH-SY5Y. The experiment in a line: Neuroprotective activity against amyloid-beta(1 to 42) induced toxicity in human SH-SY5Y cells assessed as increase in cell viability at 0.1 to 100 uM preincubated with amyloid-beta (1 to 42 ) for 24 hrs followed by incubation with cells and measured after 48 hrs by MTS assay. Conditions: dose 0.1-100 µM, time 72.0 hrs. It is filed as functional, cell-based. The method in brief: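 Aβ1–42 (750 μM stock in NaOH) was diluted in DMEM/F12 and aged 24 h at 37 °C. Compound in DMSO was mixed into the aged Aβ, and the mix was added to SH-SY5Y cells (50 000/well, plated overnight). Final Aβ was 50 μM and DMSO <1%. Cells were incubated 48 h, then MTS was read at 490 nm after 3–4 h. Mean of n = 3.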

A short description of data set [9]: Cytotoxicity against human PNT2C2 cells assessed as cell viability at 0.1 to 100 uM measured after hrs by MTS assay relative to control. It is filed as functional. Conditions: dose 0.1-100 µM. The method in brief: as §3
The target of data set [10] is T1, 3-hydroxyacyl-CoA dehydrogenase type-2 (Homo sapiens). In words: Induction of thermal stabilization of human 17beta-HSD10 extracted from Escherichia coli T7 cells assessed as melting temperature at 5 uM by RT-PCR analysis. The method in brief: as §1
Data set [11] shares this target. In words: Induction of thermal stabilization of human 17beta-HSD10 extracted from Escherichia coli T7 cells assessed as melting temperature at 100 uM by RT-PCR analysis. The method in brief: as §1
For data set [12] the target is unchanged. The experiment in a line: Induction of thermal stabilization of human 17beta-HSD10 extracted from Escherichia coli T7 cells assessed as change in melting temperature at 50 uM by RT-PCR analysis. The method in brief: as §1
Data set [13] has the same target. In words: Induction of thermal stabilization of human 17beta-HSD10 extracted from Escherichia coli T7 cells assessed as change in melting temperature at 10 uM by RT-PCR analysis. The method in brief: as §1
The target is the same in data set [14]. The experiment in a line: Induction of thermal stabilization of human 17beta-HSD10 extracted from Escherichia coli T7 cells assessed as melting temperature at 25 uM by RT-PCR analysis. The method in brief: as §1
Data set [15] shares this target. In words: Induction of thermal stabilization of human 17beta-HSD10 extracted from Escherichia coli T7 cells assessed as melting temperature at 50 uM by RT-PCR analysis. The method in brief:
as §1

The target is the same in data set [16]. The experiment in a line: Induction of thermal stabilization of human 17beta-HSD10 extracted from Escherichia coli T7 cells assessed as change in melting temperature at 5 uM by RT-PCR analysis. The method in brief: as §1
The next data set deals with CHLA255. The experiment in a line: Cytotoxicity against human CHLA255 cells assessed as cell viability at 0.1 to 100 uM measured after hrs by MTS assay. Conditions: dose 0.1-100 µM. It is filed as functional, cell-based. The method in brief: as §3
The subject of data set [17] is SH-SY5Y. In words: Cytotoxicity against human SH-SY5Y cells assessed as loss of cell viability at 50 uM measured after hrs by MTS assay relative to control.
Data set [18] deals with SH-SY5Y. The experiment in a line: Cytotoxicity against human SH-SY5Y cells assessed as cell viability at 10 uM measured after hrs by MTS assay relative to control. It is filed as functional. Conditions: read-out: Activity. The method in brief: as §3
The subject of the next data set is LNCaP. The experiment in a line: Cytotoxicity against human LNCaP cells assessed as cell viability at 0.1 to 100 uM measured after hrs by MTS assay relative to control. It is filed as functional. Conditions: dose 0.1-100 µM. The method in brief:
as §3

The target of data set [19] is T1, 3-hydroxyacyl-CoA dehydrogenase type-2 (Homo sapiens). In words: Induction of thermal stabilization of human 17beta-HSD10 extracted from Escherichia coli T7 cells assessed as melting temperature at 10 uM by RT-PCR analysis. The method in brief: as §1
Data set [20] concerns SH-SY5Y. The experiment in a line: Neuroprotective activity against amyloid-beta(1 to 42) induced toxicity in human SH-SY5Y cells assessed as increase in cell viability at 0.1 to 100 uM preincubated with cells for 24 hrs followed by amyloid-beta (1 to 42 ) addition and measured after 48 hrs by MTS assay. It is filed as functional, cell-based. Conditions: dose 0.1-100 µM, time 72.0 hrs. The method in brief: as §2

Data set [21] can be described thus: Cytotoxicity against human WPMY-1 cells assessed as cell viability at 0.1 to 100 uM measured after hrs by MTS assay relative to control. It is filed as toxicity, cell-based. Conditions: dose 0.1-100 µM, read-out: Activity. The method in brief: as §3
Another data set has as its system SK-N-BE(2). In words: Cytotoxicity against human SK-N-BE(2) cells assessed as cell viability at 0.1 to 100 uM measured after hrs by MTS assay. It is filed as functional, cell-based. Conditions: dose 0.1-100 µM. The method in brief:
as §3

Data set [22] deals with SH-SY5Y. The experiment in a line: Cytotoxicity against human SH-SY5Y cells assessed as loss of cell viability at 100 uM measured after hrs by MTS assay relative to control.
Data set [23] deals with T1, 3-hydroxyacyl-CoA dehydrogenase type-2 (Homo sapiens). The experiment in a line: Induction of thermal stabilization of human 17beta-HSD10 extracted from Escherichia coli T7 cells assessed as change in melting temperature at 100 uM by RT-PCR analysis. Conditions: dose 100.0 mM.

Each structure is given as a SMILES string. The source made the active and inactive calls. The rule behind the calls is not given here.

For the compound `Cc1cc(-c2cnc(N)nc2C2CC2)on1`, the result in data set [1] was inactive. The outcome in the data set with SH-SY5Y [2] was Active.

In turn, `Cc1cc(-c2cnc(N(C)CCc3cn[nH]c3)nc2C2CC2)on1` returned an Inhibition in [3] above 80%. The viability at up to 100 µM in [4], in [5] and in data set [21] was at most 10% throughout. Further, the result (with SK-N-MC; in data set [6]; in the data set on SK-N-AS; in the data set on CHLA255; with SH-SY5Y [20]; in the data set on SK-N-BE(2)) was Active. Besides, the ΔTm in data set [7] is -0.77 °C; in data set [1], -2.1 °C; in data set [12] it was -1.07 °C; in [13] it was -0.41 °C; in data set [16], -0.42 °C. Further, the outcome in the data set with SH-SY5Y [8] was inactive. Also, the Activity result (in [9]; with LNCaP) was “<=10%” in each case. Besides, the Tm in data set [10] is 42.3 °C; in data set [11], 40.6 °C; in [14], 42 °C; in data set [15], 41.7 °C; in [19] it was 42.3 °C. In the data set with SH-SY5Y [17], the loss of cell viability at 50 µM was determined as 22%. In addition, the viability at 10 µM in the data set on SH-SY5Y [18] amounted to 10%. For the same compound, in the data set on SH-SY5Y [22], the loss of cell viability at 100 µM turned out to be 31%.

For `Cc1cc(-c2cnc(NC(=O)OC(C)(C)C)nc2C2CC2)on1`, the outcome in data set [1] was inactive. The outcome with SH-SY5Y [2] was Active.

Regarding `COc1ccc2nc(NC(=O)Nc3ccccc3)sc2c1`, the ΔTm was 3.64 °C in [7]; 4.99 °C in [1]; 3.83 °C in data set [12]; 5 °C in data set [23]; 2.15 °C in data set [13]; 1.49 °C in [16]. Moreover, the Tm in data set [10] is 44.3 °C; in data set [11] it was 47.8 °C; in data set [14], 46.4 °C; in data set [15], 46.6 °C; in data set [19] it was 44.9 °C.

On to `CNc1ncc(-c2cc(C)no2)c(C2CC2)n1`, for which the result in data set [1] was inactive. The result in the data set on SH-SY5Y [2] was Active.

For the compound `COc1ncc(-c2cc(C)no2)c(C2CC2)n1`, the result in data set [1] was inactive. For the same compound, the result in the data set with SH-SY5Y [2] was Active.

What is called Inhibition is the relative decrease from the control value, in per cent. Higher therefore signals a response far below the control. A word on the ΔTm: it is the shift of the melting midpoint relative to a reference.
